Data published in the RNAGym collection of RNA variant scans (doi:10.1126/science.aae0568).
This sample holds only a part of the variants without activity.

B1: tRNA (parent)
chain: GUUCCGUUGGCGUAAUGGUAACGCGUCUCCCUCCUAAGGAGAAGACUGCGGGUUCGAGUCCCGUACGGAACG

Variants of: B1
Experiment: yeast fitness relative to wild type (ratio to wild type); higher = fitter; tRNA-Arg(CCU), competitive growth, 37 C, YPD
Method in brief: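 The tRNA-Arg(CCU) gene variants were made by chemical synthesis with a 3% per-site mutation rate at 69 sites and inserted at the native genomic locus of Saccharomyces cerevisiae. After pooling, the strains were competed in YPD at 37°C for 24 hours in six parallel replicates. Gene amplicons from the start population and each end population were read by 100-nucleotide paired-end sequencing, and Darwinian fitness relative to wild type was taken from genotype frequency changes. Genotypes needed ≥ 100 starting reads, and estimates < 0.5 were set to 0.5.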

Variant	yeast fitness
A20C C29U C31G C61G	≤ 0.5
A20C U26G A43U	≤ 0.5
A20C U35G C46U	≤ 0.5
A20C G52C C61G	≤ 0.5
A20G C22G C49G	0.568
A20C G25A G44C G68A	0.523
A20C C30U C33G A40G	0.537
A20G C33G U53A	≤ 0.5
A20G A40C A69G	0.625
A20C C34A G50C C61U	≤ 0.5
A20G C24U U32A C49U C55A	≤ 0.5
A20G C29U C55G A57C C61U	0.746
A20G C30A	1
A20G C30U	0.871
A20G C30G	0.593
A20C C29G A57U	≤ 0.5
A20G A36U G63C U64C	0.666
A20C C34A A37G C46A G63C A69C	≤ 0.5
A20G A43G U47G U64G	≤ 0.5
A20C C31U A40G G52C G67C	≤ 0.5
A20G C22A C34G C46U G63A	≤ 0.5
A20C C33A A40C	0.7
A20G A43U A45C G67C	≤ 0.5
A20C C27A G52C	0.595

Variant	yeast fitness
A20C G25C C29U	≤ 0.5
A20G A40G C66U	0.647
A20G A42C C61U	0.573
A20C C27U C62U	0.731
A20C C29U G50C	≤ 0.5
A20C C55U A70C	0.612
A20G C30A G48A U53G	0.505
A20G A57G	1
A20G A57U	0.649
A20C G39C A70U	0.521
A20C C30A A45U C60U	≤ 0.5
A20G C29U G38A G48C C62G	≤ 0.5
A20G C31G C46G G50A G67C	≤ 0.5
A20C C46U	1.13
A20C U59A	0.697
A20G C30U C55U	≤ 0.5
A20C G25A C31G C33U C34U G41C A57G	≤ 0.5
A20G A70U	1.06
A20G A70C	0.994
A20G A70G	1.02
A20G C34A A36G C66U	≤ 0.5
A20C C29U A37G	0.753
A20G C24A C27A A42G A69C	0.56
A20G C22U C31G	0.626

Variant	yeast fitness
A20G A36U A57C	≤ 0.5
A20C C34U C60A C66U	0.605
A20C G23A C30A A40U	≤ 0.5
A20C C33U G38C	≤ 0.5
A20C C33A A65U	≤ 0.5
A20C C30U C31U A45C A57U C66G	≤ 0.5
A20C G48C A57G	0.545
A20G C27U C33G A43G A57G C61U C62U	≤ 0.5
A20C C61G C62A	≤ 0.5
A20C C33G U59C	0.685
A20C U26A C34G C46G	0.595
A20G C27G A43U G63A G68C	≤ 0.5
A20C G56A C61U	0.571
A20C C31G U47C G58C	≤ 0.5
A20G C30A C55A G68A	≤ 0.5
A20C C30A A70G	0.588
A20C C29G A69C	0.539
A20G C33A A36C U47A C66A	≤ 0.5
A20C G48C C66U	0.73
A20C C33A G41C C49G A70U	0.575
A20C U26G A36C G38U	≤ 0.5
A20C G68U	0.909
A20C G68C	0.689
A20C C49A U54A G58A C60A	0.593

Variant	yeast fitness
A20C C34G G68C	≤ 0.5
A20C C29U U54C	≤ 0.5
A20G C33G C49A U54G A65G	≤ 0.5
A20G C33A G44A C61U	0.553
A20C G25C U35A A45U	≤ 0.5
A20G C22G A45C C46G A57U	0.553
A20G C22A G23C	≤ 0.5
A20G C27G G48A	≤ 0.5
A20G A42C U64G	≤ 0.5
A20G C31U	0.995
A20G C31G	0.966
A20G C31A	0.8
A20G C22G C27G C30U C31G G51C U54C A65G	≤ 0.5
A20C C30G C62U	0.554
A20C G23C C34A G67A	≤ 0.5
A20C C34A	0.674
A20G A42U	0.982
A20C C61U A69C A70C	≤ 0.5
A20C G38A C49A G58C A65G G68A A69C	0.589
A20G C22G C27G C30U C31G G51C A65G	0.563
A20G C27U	1.1
A20G C27G	0.608
A20G C27A	0.933
A20C C29U C49G G58A	≤ 0.5

Variant	yeast fitness
A20C U64A	0.7
A20C U64C	0.984
A20C U26A C34G A36G C46G	≤ 0.5
A20G A40G C49U G58A	≤ 0.5
A20C C33A G48A C66U A70G	≤ 0.5
A20C G25C G38C G56C G63C U64C	0.524
A20C G38C	0.639
A20C G38A	0.707
A20C C46U G50A G67C A70U	≤ 0.5
A20C U28C C30A G44C A45G C55A	≤ 0.5
A20G C29U C34U G50A C55G	≤ 0.5
A20G C29U A37G C66U	≤ 0.5
A20C G48C	0.889
A20G C24G C60A	≤ 0.5
A20G A45G C49U	0.687
A20C C62U A70G	0.733
A20C G23A C55G	0.593
A20G A57U A65U G68C	≤ 0.5
A20C C30A C33U C34G G38C C62A	≤ 0.5
A20C C34U A40G A57C G67C	≤ 0.5
A20G C24G	0.575
A20G C24A	0.56
A20G C31U A36U	0.53
A20C U32A A37U	≤ 0.5

Variant	yeast fitness
A20C U53G	0.623
A20C C30A	0.746
A20C C27U	1.02
A20C G39A	0.84
A20G A43U C61G	≤ 0.5
A20C C29U U32A A70U	≤ 0.5
A20G C22A C24U	0.589
A20C U47G A69U	0.559
A20G C22G U47C U53G	≤ 0.5
A20G A37G U59A A70C	≤ 0.5
A20C U53G C66U	0.696
A20C G51C	0.541
A20C G51A	0.815
A20C C27U A45U	0.636
A20C C30U C66U	≤ 0.5
A20G C29U A57C	≤ 0.5
A20G A40U U64A	≤ 0.5
A20C G25C	0.783
A20C G25A	1.06
A20G A21C C49U	0.548
A20C U35G C46U G67U	≤ 0.5
A20G A36C	0.596
A20G C27G A40U	≤ 0.5
A20G C33A A37G C62A	≤ 0.5

Variant	yeast fitness
A20C C30A A57U	≤ 0.5
A20C U47C	0.925
A20C G56C	0.625
A20G C29G C34A	≤ 0.5
A20C C33U	0.816
A20C U28G U47C G68C	≤ 0.5
A20G A69G	1.04
A20G A69C	0.916
A20G A69U	1.07
A20G C27U A45C A57C	≤ 0.5
A20C G38C A70C	≤ 0.5
A20C C33U G41A	≤ 0.5
A20C U32A U64A A65U	0.558
A20G C22U C49U	0.682
A20G A40C A42U A43C G48A C55G	≤ 0.5
A20C C31U G68C	0.609
A20C G38A G51C U64G	≤ 0.5
A20C U26C C27U G67A	≤ 0.5
A20C G39C C61U	≤ 0.5
A20G A21C A43U G50A G52U A69C	≤ 0.5
A20C U28C G41A	0.592
A20C C49G C62U	≤ 0.5
A20C C30A A37G U59A	≤ 0.5
